Compound activity from PubChem BioAssay.
UPR XBP1 act = activators of adaptive arm of unfolded protein response (XBP1); 330,000 compounds, 0.33% hits; activation, % at 20 µM; AID 463104; CHO-XBP1 luciferase reporter, IRE1-XBP1 UPR activation, luminescence; percent of tunicamycin response, DMSO as zero;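 active = versus positive control, 20 µM dose yields 30% or more activation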
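Assay system: CHO-XBP1 luciferase reporter cells; Schedule: 6 h treatment, 37 °C; Detection: glow luminescence from Steady-Glo reagent; Benchmarks: high control tunicamycin 10 µg/mL final, low control DMSO vehicle only.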
HCV NS3 hel inh = HCV NS3 helicase inhibition. 290,000 compounds, 0.56% hits. NS3 helicase DNA unwinding, Cy5 molecular beacon fluorescence. inhibition, % at 10.9 µM;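 active = inhibition above the mean of all tested compounds plus 3 SD, set per campaign, cut at about 35% in these data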
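System: NS3 helicase fragment of HCV / Schedule: 1 h at 25 °C / Control set: DMSO alone as 0% and 110 µM thioflavine S as 100% / Reagent: Cy5/quencher beacon DNA duplex and ATP to start / Technique: Cy5 fluorescence / Replication: singlicate / Evaluation: % inhibition of end-to-start signal ratio versus controls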
PfM18AAP inh = blocks P. falciparum M18 aspartyl aminopeptidase | recombinant PfM18AAP, H-Glu-NHMec fluorogenic cleavage | inhibition, % at 7.35 µM | 290,000 compounds, 1.2% hits | AID 1822;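 active = inhibition above the campaign mean inhibition over all tested compounds plus 3 SD, cut at about 28% in these data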
CHOP inh = blocks CHOP induction under ER stress; CHO-K1 CHOP-promoter luciferase, tunicamycin-induced, 15-18 h; inhibition, % at 10 µM; 220,000 compounds, 3.8% hits;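 active = compounds that reduced the stress-induced luciferase reporter signal by more than about 70% of percent inhibition, limit read from the data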
CHOP UPR activ = activators of apoptotic arm of unfolded protein response (CHOP). AID 449763. 330,000 compounds, 0.34% hits. CHO-CHOP luciferase reporter, UPR activation, luminescence; percent of tunicamycin response over DMSO baseline. activation, % at 10 µM;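 active = at 10 µM dose, activation of 40% or more, normalized to positive control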
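System: CHO-CHOP luciferase reporter cell line | Buffer or medium: F12 medium containing 10% fetal bovine serum | Doses: One dose, 10 µM in 0.5% DMSO | Times: 6 h compound exposure at 37 °C after overnight seeding | Signal: Luciferase luminescence | Read-out: % activation vs tunicamycin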
p97 inhibitor = blocks human p97 ATPase activity. P55072. inhibition, % at 8 µM. 220,000 compounds, 0.42% hits. recombinant p97 ATPase, Kinase-Glo ATP luminescence, 3 h; in the data active = inhibition above about 15%
Target sequence (P55072 whole entry, looked up): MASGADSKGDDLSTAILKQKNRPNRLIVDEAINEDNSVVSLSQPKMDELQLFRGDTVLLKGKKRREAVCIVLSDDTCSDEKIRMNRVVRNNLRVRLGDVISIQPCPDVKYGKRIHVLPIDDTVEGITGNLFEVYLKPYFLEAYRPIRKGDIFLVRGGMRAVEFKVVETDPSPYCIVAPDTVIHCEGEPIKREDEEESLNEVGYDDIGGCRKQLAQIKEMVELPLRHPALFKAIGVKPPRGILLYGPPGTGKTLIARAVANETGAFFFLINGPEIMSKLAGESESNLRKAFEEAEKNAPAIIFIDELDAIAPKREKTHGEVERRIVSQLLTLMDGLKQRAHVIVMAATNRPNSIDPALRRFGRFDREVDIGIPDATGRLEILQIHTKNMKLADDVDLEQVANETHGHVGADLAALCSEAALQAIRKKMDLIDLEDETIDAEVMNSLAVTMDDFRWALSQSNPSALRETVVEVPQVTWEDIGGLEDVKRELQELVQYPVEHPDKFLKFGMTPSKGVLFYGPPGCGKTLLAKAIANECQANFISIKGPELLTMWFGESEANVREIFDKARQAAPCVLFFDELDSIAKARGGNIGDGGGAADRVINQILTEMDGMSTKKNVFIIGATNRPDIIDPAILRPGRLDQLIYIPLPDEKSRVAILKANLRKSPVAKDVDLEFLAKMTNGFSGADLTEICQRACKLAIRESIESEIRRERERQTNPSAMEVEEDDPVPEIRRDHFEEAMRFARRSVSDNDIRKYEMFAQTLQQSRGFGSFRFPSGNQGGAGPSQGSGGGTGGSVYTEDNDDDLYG
Large screens that a line does not name were inactive. Compounds with a hit are over-represented: about 4.5% of the library has one in this group of screens.

COc1cc(/C=C2\SC(=S)N(c3cccnc3)C2=O)ccc1O	CHOP inh 90
Cc1cc(NC(=S)NC(=O)CC(C)C)ccc1Br	CHOP inh 83
CCOc1ccccc1NC(=O)N1CCCN(c2ncccc2C#N)CC1	none (no result: CHOP inh, p97 inhibitor)
COc1cccc(/C=N/n2c(C3CCCCC3)n[nH]c2=S)c1OC	none (no result: CHOP inh, p97 inhibitor)
Cc1ccc(-n2nnnc2SC(C(=O)c2c[nH]c3ccccc23)c2ccccc2)cc1 (configuration not stated)	CHOP inh 72
CC(C)c1ccc(NC(=O)CSc2nc(=O)n(CCCN3CCOCC3)c3c2CCCC3)cc1	none (no result: HCV NS3 hel inh, PfM18AAP inh, CHOP inh, p97 inhibitor)
O=C(CN1C(=O)/C(=C\c2ccco2)SC1=S)Nc1ccc(O)cc1C(=O)O	PfM18AAP inh 38.8 (no result: CHOP inh, p97 inhibitor)
CCOC(=O)Cn1c(=NC(=O)c2ccc([N+](=O)[O-])s2)sc2ccccc21	CHOP inh 81
Cc1ccc(N2CC(C(=O)OCC(=O)c3ccc[nH]3)CC2=O)cc1 (configuration not stated)	none (no result: HCV NS3 hel inh, PfM18AAP inh, CHOP inh, p97 inhibitor)
N=C1SC(CC(=O)Nc2ccc([N+](=O)[O-])cc2)C(=O)N1c1ccccc1 (configuration not stated)	PfM18AAP inh 29.1
Cc1ccc(-n2nnc(-c3nccs3)n2)cc1	CHOP inh 78
CCSc1nnc(NC(=O)c2cc(C)oc2C)s1	CHOP inh 78
CCOC(=O)c1cnc2ccc(OCC)cc2c1NCc1ccccc1OC	CHOP inh 82
Cc1occc1C(=O)N/N=C/c1ccc(-c2ccccc2)cc1	none (no result: CHOP inh, p97 inhibitor)
Cc1ccc2c(c1)N(CC(=O)NCc1cccs1)C(=O)C(C)O2 (configuration not stated)	none
COc1ccc(-c2csc3nc(C(C)(C)C)oc(=O)c23)cc1OC	none
CCCC(=O)NC(c1ccc(OC)cc1)c1ccc2cccnc2c1O (configuration not stated)	CHOP inh 82
COc1cccc(NS(=O)(=O)c2c(C)cc(C)cc2C)c1	CHOP inh 95
CCc1ccc2c(c1)C1(C(=O)N2)N2CCCC2C(C(=O)c2ccc3ccccc3c2)C12C(=O)Nc1ccccc12 (configuration not stated)	CHOP inh 106
CCCN1C(=O)c2ccccc2NC1c1ccc(Cl)c(Cl)c1 (configuration not stated)	none (no result: CHOP inh, p97 inhibitor)
O=C(CSc1cccc(C(F)(F)F)c1)NC(=O)c1ccccc1	none
CCOC(=O)c1c(NC(=O)c2cc(C(C)C)on2)sc(C(C)=O)c1C	CHOP inh 93.5
CCOC(=O)c1cnc(SC)nc1Sc1ccccc1	CHOP inh 75
N#C/C(=N\Nc1cccc([N+](=O)[O-])c1)C(=O)c1ccc(Br)cc1	CHOP inh 79
Cc1c(NC2=CC(=O)CC(C)(C)C2)ccc([N+](=O)[O-])c1C	CHOP inh 85
O=C(COc1cc(Cl)c(Cl)cc1Cl)Nn1cnnc1	PfM18AAP inh 30
CCN(CC)C(=O)Cn1cc(S(=O)(=O)CC(=O)N2CCOCC2)c2ccccc21	none (no result: CHOP inh, p97 inhibitor)
COc1cccc(COC(=O)C2CCN(S(=O)(=O)c3ccc(F)cc3)CC2)c1OC	none (no result: HCV NS3 hel inh, PfM18AAP inh, CHOP inh, p97 inhibitor)
Cc1cc(NC(=O)CSc2nnc(NCc3ccccc3)s2)no1	none
O=C(COC(=O)c1c(Cl)ccc(Cl)c1Cl)NC(=O)NCc1ccccc1	CHOP inh 84
Cc1ccc(N2C(=O)C3CCCN3C2=S)cc1C (configuration not stated)	none (no result: CHOP inh, p97 inhibitor)
O=C(NCC(=O)N(c1ccc(F)cc1)C(C(=O)NC1CCCC1)c1cccnc1)c1ccco1 (configuration not stated)	none (no result: CHOP inh, p97 inhibitor)
COc1ccccc1-c1nnc(NC(=O)c2ccc(S(=O)(=O)N(C)CC3CCCO3)cc2)o1 (configuration not stated)	none (no result: CHOP inh, p97 inhibitor)
Cc1ccc(C(C)C)c(OCC(=O)NN=C2CCCCCCC2)c1	CHOP inh 82.5
CS/C(N)=N/N=C/c1cc(C)ccc1O	none
CCn1cc(CN2CCC(n3nccc3NC(=O)c3cccc(F)c3)CC2)cn1	none (no result: CHOP inh, p97 inhibitor)
Cc1ccccc1NCC(=O)c1ccc(Br)cc1	CHOP inh 70.3
O=C(Nc1cccn(Cc2c(F)cccc2Cl)c1=O)NC1CCCCC1	PfM18AAP inh 28.3
Cc1nn(C(=O)Cn2cc([N+](=O)[O-])cn2)c(C)c1Cl	none
Cc1cc(C)c(NC(=O)CNC(=O)c2ccc3ncsc3c2)c(C)c1	none (no result: HCV NS3 hel inh, PfM18AAP inh, CHOP inh, p97 inhibitor)
COc1cccc(-c2nc(-c3ccccc3)nc(N3CCN(C)CC3)c2C#N)c1	CHOP inh 77.0
O=C(NCc1cccc(OC(F)(F)F)c1)c1ccc2c(c1)S(=O)(=O)c1cc(Cl)ccc1C2=O	none (no result: HCV NS3 hel inh, PfM18AAP inh, CHOP inh, p97 inhibitor)
O=S1(=O)N=C(Nc2ccc(S(=O)(=O)N3CCCCC3)cc2)c2ccccc21	CHOP inh 92.0
O=[N+]([O-])c1ccc(N/N=C/c2cccnc2)cc1	none (no result: CHOP inh, p97 inhibitor)
CCOC(=O)c1cc(-c2ccccc2)n(CC(=O)Nc2ccc(OC)cc2)c1C	CHOP inh 75
Cc1cc(N2CCOCC2)ccc1/C=C\[N+](=O)[O-]	none
CCc1nnc(NC(=O)CSc2nnc(COc3ccccc3C)o2)s1	none
Cc1nc(N2CCC(C)CC2)c2c(C)c(C(=O)Nc3ccc(C)c(F)c3)sc2n1	CHOP inh 71
CCn1c(C)nc2cc(C(=O)NNC(=O)Nc3ccc(Cl)cc3)ccc21	none
c1ccc(-c2nc(-c3cccs3)[nH]c2-c2ccccc2)cc1	CHOP inh 74.4
CC(C)CC(=O)NNC(=S)Nc1ccc(S(N)(=O)=O)cc1	PfM18AAP inh 29
COc1ccc(C(=O)N2CCN(c3ccc([N+](=O)[O-])c(NCCc4ccc(OC)c(OC)c4)c3)CC2)cc1	CHOP inh 81
O=C(Nc1ccc(Cl)c(Cl)c1)Nc1ccc(N2CCCC2)c(S(=O)(=O)Nc2ccccc2Cl)c1	CHOP inh 79
CCOC(=O)c1ccc(Nc2nc(-c3cccnc3)nc3ccccc23)cc1	CHOP inh 93
O=C(COc1ccc2c(-c3ccccc3)cc(=O)oc2c1)Nc1cccnc1	none (no result: CHOP inh, p97 inhibitor)
CC1CC(C)CN(c2ccc(C(=O)NCc3ccc4c(c3)OCO4)cc2[N+](=O)[O-])C1 (configuration not stated)	none
CCN(Cc1ccccc1)S(=O)(=O)c1ccc(C(=O)Nc2nnc(-c3ccccc3OC)o2)cc1	CHOP inh 85.0
Cc1cc(NC(=O)c2c(F)cccc2Cl)n(-c2nc3ccccc3[nH]2)n1	CHOP inh 75
CN1N=C(c2ccc(Cl)cc2)CC(c2ccc(Cl)cc2)C1=O (configuration not stated)	none
COc1cccc(OCC(O)CN2CCN(c3ccc(F)cc3)CC2)c1 (configuration not stated)	none (no result: CHOP inh, p97 inhibitor)
COc1c(N2C[C@@H]3CCCN[C@@H]3C2)c(F)cc2c(=O)c(C(=O)O)cn(C3CC3)c12	none (no result: HCV NS3 hel inh, PfM18AAP inh, CHOP inh, p97 inhibitor)
CC(C)=CCC/C(C)=C/CCC(C)NCCN1CCNCC1 (configuration not stated)	CHOP inh 95
CN(/N=C/C=C/c1ccccc1)c1cc(=O)n(C)c(=O)[nH]1	none
